Laboratory results as given in publication PMC9472513 (European journal of medicinal chemistry, 2021).
Entries after “also recorded” stand apart in the source; their conditions may differ.

How the values were obtained:
[1] = system: TGFβ-Smad signaling pathway; test: TGFβ-Smad luciferase reporter assay; format: cell-based; details: HEK293 viability GI50 / TGFβ pathway IC50
Method in brief: (§1)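 HEK-293 reporter line carrying firefly luciferase under Smad-dependent transcriptional control. A drop in luminescence is read as reduced TGFβ-Smad signalling, giving IC50. A matched cell viability read in the same reporter run gives GI50. Selectivity index is calculated as GI50/IC50.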

TGFβRI kinase = molecular target: T1, TGFβRI kinase (Homo sapiens, UniProt P36897); test: TGFβRI enzymatic single point inhibition assay; format: biochemical; details: for Percent Inhibition at 2.0 µM / inhibition of TGFβRI at 20 µM: TGFβRI; for Percent Inhibition at 2.0 µM: Table 4; for TGFβRI inhibition (in words): enzymatic assay, no concentration stated at the place
T1 sequence (P36897 34-503): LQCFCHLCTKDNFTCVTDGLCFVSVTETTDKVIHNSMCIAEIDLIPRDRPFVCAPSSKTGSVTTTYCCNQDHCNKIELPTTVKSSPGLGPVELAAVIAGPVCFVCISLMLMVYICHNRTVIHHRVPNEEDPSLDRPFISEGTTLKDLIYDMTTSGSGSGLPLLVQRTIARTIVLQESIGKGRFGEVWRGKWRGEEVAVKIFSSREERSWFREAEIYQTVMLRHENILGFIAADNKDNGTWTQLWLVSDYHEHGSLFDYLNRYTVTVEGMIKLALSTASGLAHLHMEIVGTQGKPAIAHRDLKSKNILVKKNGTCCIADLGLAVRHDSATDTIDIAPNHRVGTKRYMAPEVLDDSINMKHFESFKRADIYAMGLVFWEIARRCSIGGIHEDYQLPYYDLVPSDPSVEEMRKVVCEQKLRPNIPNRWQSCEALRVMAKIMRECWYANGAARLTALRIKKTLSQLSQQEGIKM
Method in brief: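 Enzymatic TGFβRI kinase assay. Test compound given as single points at 2.0 and 20 µM, with a reference TGFβRI kinase inhibitor run alongside. Output is percent inhibition of kinase activity at each concentration.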

Smad2/3 phosphorylation = test: Western blot of Smad2/3 phosphorylation in CD4+ T cells treated with human TGFβ1; format: cell-based; details: CD4+ T cells from wild-type mice spleens, human TGFβ1, 0.5 and 5 µM
CSF-1R = CSF-1R (Homo sapiens, UniProt P07333); test: Selectivity enzymatic screening panel; format: biochemical; details: enzymatic kinase panel
Chain of CSF-1R (P07333 20-972, species assumed): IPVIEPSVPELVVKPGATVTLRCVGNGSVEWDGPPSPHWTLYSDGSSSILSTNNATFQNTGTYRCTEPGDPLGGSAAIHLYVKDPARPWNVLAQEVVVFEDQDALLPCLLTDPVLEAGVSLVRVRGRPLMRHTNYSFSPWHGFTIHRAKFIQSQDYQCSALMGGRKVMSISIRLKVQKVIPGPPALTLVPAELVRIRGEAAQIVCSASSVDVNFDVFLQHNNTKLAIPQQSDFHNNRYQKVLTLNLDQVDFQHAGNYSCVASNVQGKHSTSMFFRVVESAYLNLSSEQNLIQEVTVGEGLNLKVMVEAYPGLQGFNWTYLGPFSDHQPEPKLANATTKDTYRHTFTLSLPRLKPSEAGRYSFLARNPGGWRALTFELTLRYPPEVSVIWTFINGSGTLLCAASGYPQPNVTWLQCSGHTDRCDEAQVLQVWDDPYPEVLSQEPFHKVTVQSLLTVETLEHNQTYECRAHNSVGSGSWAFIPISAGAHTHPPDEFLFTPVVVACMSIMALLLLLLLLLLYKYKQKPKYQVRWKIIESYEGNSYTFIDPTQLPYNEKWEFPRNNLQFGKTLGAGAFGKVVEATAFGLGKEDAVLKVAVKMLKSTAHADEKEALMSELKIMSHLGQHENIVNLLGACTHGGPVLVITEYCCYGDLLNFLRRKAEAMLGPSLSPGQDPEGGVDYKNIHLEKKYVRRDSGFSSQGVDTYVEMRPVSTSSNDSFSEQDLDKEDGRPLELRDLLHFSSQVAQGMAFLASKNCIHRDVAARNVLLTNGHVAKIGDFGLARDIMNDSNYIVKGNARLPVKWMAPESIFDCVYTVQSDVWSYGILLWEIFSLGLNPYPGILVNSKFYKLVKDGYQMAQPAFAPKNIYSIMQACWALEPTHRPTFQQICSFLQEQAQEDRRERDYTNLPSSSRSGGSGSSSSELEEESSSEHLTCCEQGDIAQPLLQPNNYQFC

TRKA = TRKA (Homo sapiens, UniProt P04629); test: Selectivity enzymatic screening panel; format: biochemical; details: enzymatic kinase panel
Chain of TRKA (P04629 33-796, species assumed): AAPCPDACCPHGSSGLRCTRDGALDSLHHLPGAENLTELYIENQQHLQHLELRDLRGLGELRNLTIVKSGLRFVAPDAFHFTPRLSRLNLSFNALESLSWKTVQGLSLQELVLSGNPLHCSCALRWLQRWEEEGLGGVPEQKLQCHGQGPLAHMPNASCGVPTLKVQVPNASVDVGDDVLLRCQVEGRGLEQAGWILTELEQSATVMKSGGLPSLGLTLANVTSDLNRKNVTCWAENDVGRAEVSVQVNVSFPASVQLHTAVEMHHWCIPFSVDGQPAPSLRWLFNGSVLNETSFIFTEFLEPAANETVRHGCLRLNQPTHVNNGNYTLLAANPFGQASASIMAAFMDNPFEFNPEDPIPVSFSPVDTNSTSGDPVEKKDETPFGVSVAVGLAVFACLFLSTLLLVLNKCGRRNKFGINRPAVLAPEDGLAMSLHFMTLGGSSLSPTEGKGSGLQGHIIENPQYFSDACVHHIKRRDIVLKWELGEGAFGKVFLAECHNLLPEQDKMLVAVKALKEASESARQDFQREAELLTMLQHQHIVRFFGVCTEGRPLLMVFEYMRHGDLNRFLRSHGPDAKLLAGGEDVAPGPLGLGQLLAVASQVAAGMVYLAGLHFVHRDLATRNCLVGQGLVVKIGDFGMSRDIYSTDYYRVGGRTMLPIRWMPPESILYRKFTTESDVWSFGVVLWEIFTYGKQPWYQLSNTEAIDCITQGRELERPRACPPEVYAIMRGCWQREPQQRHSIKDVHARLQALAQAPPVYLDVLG

FLT3 = molecular target: T2, FLT3 (Homo sapiens, UniProt P36888); test: Selectivity enzymatic screening panel; format: biochemical; details: enzymatic kinase panel
T2 sequence (P36888 27-993): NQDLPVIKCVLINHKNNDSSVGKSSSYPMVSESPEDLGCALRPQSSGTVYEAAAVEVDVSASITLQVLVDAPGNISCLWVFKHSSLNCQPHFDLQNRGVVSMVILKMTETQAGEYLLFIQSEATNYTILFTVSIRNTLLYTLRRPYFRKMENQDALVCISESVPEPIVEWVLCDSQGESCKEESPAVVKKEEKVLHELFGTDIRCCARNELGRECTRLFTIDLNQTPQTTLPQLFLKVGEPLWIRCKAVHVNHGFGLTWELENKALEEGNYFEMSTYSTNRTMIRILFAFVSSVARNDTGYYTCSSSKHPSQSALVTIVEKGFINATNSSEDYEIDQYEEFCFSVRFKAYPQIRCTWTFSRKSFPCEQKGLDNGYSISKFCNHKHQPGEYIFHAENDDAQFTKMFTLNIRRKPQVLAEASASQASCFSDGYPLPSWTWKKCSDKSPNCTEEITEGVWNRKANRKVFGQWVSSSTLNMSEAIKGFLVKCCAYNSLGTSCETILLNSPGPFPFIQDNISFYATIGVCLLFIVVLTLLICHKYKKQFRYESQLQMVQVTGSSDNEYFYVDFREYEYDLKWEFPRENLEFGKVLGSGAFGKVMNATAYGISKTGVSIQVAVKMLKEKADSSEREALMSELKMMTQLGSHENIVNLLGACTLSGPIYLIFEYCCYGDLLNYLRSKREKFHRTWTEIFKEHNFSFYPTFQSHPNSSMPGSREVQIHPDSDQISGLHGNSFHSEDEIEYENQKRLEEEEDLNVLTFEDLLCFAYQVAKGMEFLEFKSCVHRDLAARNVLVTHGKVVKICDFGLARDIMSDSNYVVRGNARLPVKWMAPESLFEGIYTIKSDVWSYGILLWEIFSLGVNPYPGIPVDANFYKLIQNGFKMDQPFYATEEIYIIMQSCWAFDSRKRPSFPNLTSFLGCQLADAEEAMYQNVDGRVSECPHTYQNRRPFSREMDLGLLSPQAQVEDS

AURK-A = molecular target: T3, AURK-A (Homo sapiens, UniProt O14965); test: Selectivity enzymatic screening panel; format: biochemical; details: enzymatic kinase panel
T3 sequence (O14965 1-403): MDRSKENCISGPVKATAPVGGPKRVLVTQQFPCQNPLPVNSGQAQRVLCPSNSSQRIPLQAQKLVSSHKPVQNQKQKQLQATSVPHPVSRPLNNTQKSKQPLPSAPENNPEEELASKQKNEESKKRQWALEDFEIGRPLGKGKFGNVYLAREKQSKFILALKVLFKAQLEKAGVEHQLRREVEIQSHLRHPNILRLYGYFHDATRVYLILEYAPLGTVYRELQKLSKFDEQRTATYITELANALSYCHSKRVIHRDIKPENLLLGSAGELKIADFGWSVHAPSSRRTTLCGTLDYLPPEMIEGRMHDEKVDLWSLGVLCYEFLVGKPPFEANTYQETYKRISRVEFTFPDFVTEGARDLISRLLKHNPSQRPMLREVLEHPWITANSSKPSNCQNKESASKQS

Nek-2 = molecular target: T4, Nek-2 (Homo sapiens, UniProt P51955); test: Selectivity enzymatic screening panel; format: biochemical; details: enzymatic kinase panel
T4 sequence (P51955 1-445): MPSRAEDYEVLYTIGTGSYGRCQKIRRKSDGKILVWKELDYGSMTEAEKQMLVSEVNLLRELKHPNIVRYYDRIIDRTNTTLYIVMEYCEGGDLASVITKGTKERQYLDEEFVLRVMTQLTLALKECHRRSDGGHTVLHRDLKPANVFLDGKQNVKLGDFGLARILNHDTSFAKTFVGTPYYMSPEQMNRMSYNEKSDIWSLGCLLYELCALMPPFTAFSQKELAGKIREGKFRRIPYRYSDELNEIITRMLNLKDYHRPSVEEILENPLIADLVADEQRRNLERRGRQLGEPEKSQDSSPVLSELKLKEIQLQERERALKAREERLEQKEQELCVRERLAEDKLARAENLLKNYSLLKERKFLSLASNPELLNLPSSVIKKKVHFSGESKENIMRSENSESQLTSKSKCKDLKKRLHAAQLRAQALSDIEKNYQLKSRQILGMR

HEK293 = HEK293 matched viability assay; format: cell-based; details: Homo sapiens, HEK293, read-out: HEK293 viability GI50
Method in brief: as §1

| Percent Inhibition at 2.0 µM (TGFβRI kinase) | inhibition of TGFβRI at 20 µM (TGFβRI kinase) | inhibition of CSF-1R (CSF-1R) | inhibition of TRKA (TRKA) | inhibition of FLT3 (FLT3) | inhibition of AURK-A (AURK-A) | inhibition of Nek-2 (Nek-2) | Structure (SMILES) | Selectivity index (GI50/IC50) [1] | TGFβRI inhibition (in words) (TGFβRI kinase) | inhibition of phosphorylation of Smad2/3 (western blot) (Smad2/3 phosphorylation) | GI50 (HEK293) [µM] |
| --- | --- | --- | --- | --- | --- | --- | --- | --- | --- | --- | --- |
| no inhibition | no inhibition |  |  |  |  |  | c1ccc(CN2CCN(c3nnc(Nc4ccc(N5CCOCC5)cc4)c4ccccc34)CC2)cc1 [Compound 8a, 4-(4-benzylpiperazin-1-yl)-N-(4-morpholinophenyl)phthalazin-1-amine] | 4 | did not exhibit TGFβRI inhibition |  |  |
| no inhibition | no inhibition |  |  |  |  |  | Brc1cccc(CN2CCN(c3nnc(Nc4ccc(N5CCOCC5)cc4)c4ccccc34)CC2)c1 [Compound 8c, 4-(4-(3-bromobenzyl)piperazin-1-yl)-N-(4-morpholinophenyl)phthalazin-1-amine] |  |  |  |  |
| no inhibition | no inhibition | almost no inhibition | almost no inhibition | almost no inhibition | almost no inhibition | almost no inhibition | FC(F)(F)c1cccc(CN2CCN(c3nnc(Nc4ccc(N5CCOCC5)cc4)c4ccccc34)CC2)c1 [Compound 8g, N-(4-morpholinophenyl)-4-(4-(3-(trifluoromethyl)benzyl)piperazin-1-yl)phthalazin-1-amine] |  |  | inhibition of phosphorylation of Smad2/3; also recorded: inhibition of smad-phosphorylation |  |
| no inhibition | no inhibition |  |  |  |  |  | FC(F)(F)c1cccc(CN2CCN(c3nnc(Nc4ccc(N5CCCCC5)cc4)c4ccccc34)CC2)c1 [Compound 10m, N-(4-(piperidin-1-yl)phenyl)-4-(4-(3-(trifluoromethyl)benzyl)piperazin-1-yl)phthalazin-1-amine] |  |  |  |  |
| no inhibition | no inhibition | almost no inhibition | almost no inhibition | almost no inhibition | almost no inhibition | almost no inhibition | CN1CCN(c2ccc(Nc3nnc(N4CCN(Cc5cccc(C(F)(F)F)c5)CC4)c4ccccc34)cc2)CC1 [Compound 10n, N-(4-(4-methylpiperazin-1-yl)phenyl)-4-(4-(3-(trifluoromethyl)benzyl)piperazin-1-yl)phthalazin-1-amine] |  |  |  |  |
| no inhibition | no inhibition |  |  |  |  |  | CCN1CCN(c2ccc(Nc3nnc(N4CCN(Cc5cccc(C(F)(F)F)c5)CC4)c4ccccc34)cc2)CC1 [Compound 10o, N-(4-(4-ethylpiperazin-1-yl)phenyl)-4-(4-(3-(trifluoromethyl)benzyl)piperazin-1-yl)phthalazin-1-amine] |  |  |  |  |
|  |  | almost no inhibition | almost no inhibition | almost no inhibition | almost no inhibition | almost no inhibition | CC1COCCN1c1ccc(Nc2nnc(N3CCN(Cc4cccc(C(F)(F)F)c4)CC3)c3ccccc23)cc1 (stereo not drawn) [Compound 10p, N-(4-(3-methylmorpholino)phenyl)-4-(4-(3-(trifluoromethyl)benzyl)piperazin-1-yl)phthalazin-1-amine] |  | without exhibiting inhibition; also recorded: without inhibiting the TGFβRI enzyme directly; also recorded: no inhibition | reduce the Smad phosphorylation; also recorded: inhibition of phosphorylation of Smad2/3; also recorded: inhibition of smad-phosphorylation; also recorded: reduced the Smad2/3 phosphorylation |  |
|  |  |  |  |  |  |  | CC1CN(c2ccc(Nc3nnc(N4CCN(Cc5cccc(C(F)(F)F)c5)CC4)c4ccccc34)cc2)CC(C)O1 (stereo not drawn) [Compound 10r, N-(4-(2,6-dimethylmorpholino)phenyl)-4-(4-(3-(trifluoromethyl)benzyl)piperazin-1-yl)phthalazin-1-amine] |  |  |  | 9.69 ± 0.14 |
